Laboratory results published in ChEMBL document CHEMBL1828498, “Identification and characterization of a novel integrin-linked kinase inhibitor” (J Med Chem, 2011).
Activity calls are given as the source filed them. No cut-off for these calls is given here.

Legend:
PC-3 [1] = test: Reduction in HER2 concentration in human PC3 cells after 24 hrs by Western blot analysis; type: functional, cell-based
Summary of the method: (§1)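 PC-3 versus stable PC-3/CA-ILK, or SKBR3 versus transient SKBR3/CA-ILK (electroporation, used 48 h after), treated 24 h in 5% FBS medium; immunoblotting with ECL; representative of three experiments.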

[2] = target: Protein kinase C alpha type (Homo sapiens) (UniProt P17252); test: Inhibition of PKCalpha at 5 uM assessed as remaining activity
[3] = target: Proto-oncogene tyrosine-protein kinase Src (Homo sapiens) (UniProt P12931); test: Inhibition of cSRC at 5 uM assessed as remaining activity
PC-3 [4] = test: Induction of apoptosis in human PC3 cells assessed as PARP cleavage by Western blot analysis; type: functional, cell-based
Summary of the method: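 PC-3 cells treated 24 h in 5% FBS medium. Lysed in 1% SDS/10 mM EDTA/50 mM Tris pH 8.1, equal protein on SDS-PAGE, primary antibody 1:1000 at 4°C for 2 h, HRP secondary, ECL detection. Read-outs PARP cleavage and LC3-II conversion; blots representative of three experiments.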

Mus musculus [5] = test: Inhibition of phosphorylation of Ser-437-Akt in human PC3 cells xenografted nude mouse tumor lysate at 25 mg/kg, po administered for 35 days by Western blot analysis; type: functional, organism-based; design: dose 25 mg/kg; details: Neoplasm, PC-3
Summary of the method: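 Tumors harvested at terminal sacrifice after 35 days of daily oral dosing, snap-frozen and stored at -80°C; lysates immunoblotted, three representative tumors per group.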

PC-3 [6] = test: Induction of apoptosis in human PC3 cells assessed as early apoptotic cells at 3 uM by annexin V/PI staining (reference value: 5.6%); type: functional
[7] = target: Rapamycin-insensitive companion of mTOR (Homo sapiens) (UniProt Q6R327); test: Inhibition of mTORC2 in human PC3 cells assessed as SGK1 phosphorylation by Western blot analysis; type: cell-based; details: PC-3
Summary of the method: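 Cells exposed 24 h in 5% FBS medium, final DMSO 0.1%; lysed in 1% SDS/10 mM EDTA/50 mM Tris pH 8.1, equal protein on SDS-PAGE, nitrocellulose, primary antibody 1:1000 at 4°C for 2 h, HRP secondary 1:5000, ECL detection; blots representative of three independent experiments.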

Mus musculus [8] = test: Decrease in phosphorylation of GSK3-beta in human PC3 cells xenografted nude mouse tumor lysate at 25 mg/kg, po administered for 35 days by Western blot analysis; type: functional, organism-based; design: dose 25 mg/kg; details: Neoplasm, PC-3
Summary of the method: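 Male NCr athymic nude mice, 5–7 weeks, with s.c. PC-3 xenografts (0.5 × 10^6 cells in 50% Matrigel), dosed by oral gavage once daily for 35 days. Vehicle 0.5% methylcellulose, 0.1% Tween 80 in water, 10 μL/g. Tumors snap-frozen at sacrifice; three tumors per group immunoblotted.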

PC-3 [9] = test: Reduction in HER2 mRNA expression in human PC3 cells expressing constitutively active ILK after 24 hrs by RT-PCR analysis; type: functional, cell-based
Summary of the method: (§2)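 PC-3, PC-3/CA-ILK, SKBR3 and SKBR3/CA-ILK cells treated 24 h in 5% FBS medium; total RNA from 1 × 10^6 cells by Trizol, 1 μg reverse-transcribed, then PCR with gene-specific primers and β-actin reference.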

[10] = target: Ribosomal protein S6 kinase beta-1 (Homo sapiens) (UniProt P23443); test: Inhibition of p70S6K in human PC3 cells assessed as decrease in phosphorylated p70S6K by Western blot analysis; type: cell-based; details: PC-3
Summary of the method: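 PC-3 cells (parental, or stable GFP-CA-ILK clones selected with G418 250 μg/mL and GFP sorting) exposed 24 h in 5% FBS medium; SDS lysis, immunoblot at 1:1000 primary, ECL; representative of three experiments.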

[11] = target: T1, Scaffold protein ILK (Homo sapiens) (UniProt Q13418); test: Inhibition of ILK in human PC3 cells assessed as decrease in GSK3-beta phosphorylation by Western blot analysis; type: cell-based; details: PC-3
T1 sequence (whole entry): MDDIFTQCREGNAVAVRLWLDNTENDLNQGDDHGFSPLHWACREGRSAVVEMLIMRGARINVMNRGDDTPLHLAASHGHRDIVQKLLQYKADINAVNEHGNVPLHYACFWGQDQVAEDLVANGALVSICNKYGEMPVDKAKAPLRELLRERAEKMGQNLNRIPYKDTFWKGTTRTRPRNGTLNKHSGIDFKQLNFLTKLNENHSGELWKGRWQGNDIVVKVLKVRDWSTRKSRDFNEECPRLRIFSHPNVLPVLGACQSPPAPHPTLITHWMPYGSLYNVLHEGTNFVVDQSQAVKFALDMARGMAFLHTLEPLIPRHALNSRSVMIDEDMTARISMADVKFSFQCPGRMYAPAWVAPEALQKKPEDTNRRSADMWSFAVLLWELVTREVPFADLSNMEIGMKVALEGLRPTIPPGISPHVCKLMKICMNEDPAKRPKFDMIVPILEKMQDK
Summary of the method: (§3)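 PC-3 and MDA-MB-231 cells exposed 24 h in 5% FBS medium across a concentration series. Phospho-GSK3β (Ser9) and phospho-MLC (Thr18/Ser19) detected by immunoblot: SDS lysis, primary 1:1000 at 4°C for 2 h, HRP secondary, ECL. Representative of three experiments.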

PC-3 [12] = test: Reduction in YB-1 concentration in human PC3 cells expressing constitutively active ILK after 24 hrs by Western blot analysis; type: functional, cell-based; summary of the method: as §1
MDA-MB-468 = test: Antiproliferative activity against human MDA-MB-468 cells assessed as suppression of cell viability by MTT assay; type: functional, cell-based
Summary of the method: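 Cancer lines seeded 5000/well and nonmalignant PrEC/MEC 8000/well in 10% FBS, 24 h before treatment. Compound exposure 24 h in 5% FBS medium, 0.1% final DMSO. MTT (0.25 mg/mL) for 1 h at 37°C, dye solubilized in DMSO, absorbance read at 570 nm. Mean ± SD, n = 6.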

PC-3 [13] = test: Reduction in EGFR concentration in human PC3 cells expressing constitutively active ILK after 24 hrs by Western blot analysis; type: functional, cell-based; summary of the method: as §1
[14] = target: T1, Scaffold protein ILK (Homo sapiens); test: Inhibition of ILK in human MDA-MB-231 cells assessed as decrease in GSK3-beta phosphorylation by Western blot analysis; type: cell-based; summary of the method: as §3
PC-3 [15] = test: Reduction in EGFR concentration in human PC3 cells after 24 hrs by Western blot analysis; type: functional, cell-based; summary of the method: as §1
SK-BR-3 = test: Reduction in YB-1 mRNA expression in human SKBR3 cells expressing constitutively active ILK after 24 hrs by RT-PCR analysis; type: functional, cell-based; summary of the method: as §2
[16] = target: Ribosomal protein S6 kinase alpha-1 (Homo sapiens) (UniProt Q15418); test: Inhibition of Rsk1 at 5 uM assessed as remaining activity
[17] = target: T1, Scaffold protein ILK (Homo sapiens); test: Inhibition of ILK in human PC3 cells assessed as decrease in phosphorylated JNK concentration by Western blot analysis; type: cell-based; details: PC-3
Summary of the method: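 PC-3 cells exposed to graded concentrations for 24 h in 5% FBS medium. Immunoblotting for phospho-Tyr397-FAK, ERK1/2, p38 and JNK. Lysis in 1% SDS buffer, primary antibody 1:1000 at 4°C for 2 h, ECL. Three independent experiments.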

Ribosomal protein S6 kinase alpha-1 (Homo sapiens), sequence (Q15418 whole entry): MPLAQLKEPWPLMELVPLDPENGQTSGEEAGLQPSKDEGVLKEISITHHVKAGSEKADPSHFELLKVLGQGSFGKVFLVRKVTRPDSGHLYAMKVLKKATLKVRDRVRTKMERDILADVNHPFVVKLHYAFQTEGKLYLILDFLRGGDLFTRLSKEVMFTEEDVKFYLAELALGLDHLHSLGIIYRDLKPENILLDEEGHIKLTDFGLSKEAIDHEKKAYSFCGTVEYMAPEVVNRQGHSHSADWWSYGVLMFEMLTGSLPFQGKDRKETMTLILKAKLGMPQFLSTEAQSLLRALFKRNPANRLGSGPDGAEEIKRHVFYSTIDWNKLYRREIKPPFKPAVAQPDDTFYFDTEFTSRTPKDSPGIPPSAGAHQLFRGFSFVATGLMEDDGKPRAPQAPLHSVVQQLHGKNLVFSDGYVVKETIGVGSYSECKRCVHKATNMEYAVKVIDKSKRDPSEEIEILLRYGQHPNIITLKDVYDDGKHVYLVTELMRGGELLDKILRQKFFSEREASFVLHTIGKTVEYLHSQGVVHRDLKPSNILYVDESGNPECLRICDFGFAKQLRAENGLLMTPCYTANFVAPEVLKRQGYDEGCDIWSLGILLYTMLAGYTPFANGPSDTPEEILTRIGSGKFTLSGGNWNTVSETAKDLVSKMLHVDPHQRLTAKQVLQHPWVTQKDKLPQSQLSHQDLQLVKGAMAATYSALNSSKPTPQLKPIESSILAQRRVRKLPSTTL
Proto-oncogene tyrosine-protein kinase Src (Homo sapiens), sequence (P12931 2-536 limits assumed): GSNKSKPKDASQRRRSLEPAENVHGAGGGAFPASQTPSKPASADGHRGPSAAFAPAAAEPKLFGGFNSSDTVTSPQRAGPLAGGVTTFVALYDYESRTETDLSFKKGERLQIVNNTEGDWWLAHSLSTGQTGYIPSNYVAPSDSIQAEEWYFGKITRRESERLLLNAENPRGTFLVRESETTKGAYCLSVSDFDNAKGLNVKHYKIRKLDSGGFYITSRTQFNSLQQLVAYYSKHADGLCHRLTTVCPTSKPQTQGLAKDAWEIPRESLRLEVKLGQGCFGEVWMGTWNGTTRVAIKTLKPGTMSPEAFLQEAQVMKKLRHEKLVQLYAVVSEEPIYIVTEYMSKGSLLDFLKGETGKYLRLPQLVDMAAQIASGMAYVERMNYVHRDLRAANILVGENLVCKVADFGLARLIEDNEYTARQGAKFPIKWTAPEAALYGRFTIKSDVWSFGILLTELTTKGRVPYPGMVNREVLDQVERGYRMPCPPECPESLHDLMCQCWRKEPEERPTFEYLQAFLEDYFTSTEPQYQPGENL
Rapamycin-insensitive companion of mTOR (Homo sapiens), sequence (Q6R327 whole entry): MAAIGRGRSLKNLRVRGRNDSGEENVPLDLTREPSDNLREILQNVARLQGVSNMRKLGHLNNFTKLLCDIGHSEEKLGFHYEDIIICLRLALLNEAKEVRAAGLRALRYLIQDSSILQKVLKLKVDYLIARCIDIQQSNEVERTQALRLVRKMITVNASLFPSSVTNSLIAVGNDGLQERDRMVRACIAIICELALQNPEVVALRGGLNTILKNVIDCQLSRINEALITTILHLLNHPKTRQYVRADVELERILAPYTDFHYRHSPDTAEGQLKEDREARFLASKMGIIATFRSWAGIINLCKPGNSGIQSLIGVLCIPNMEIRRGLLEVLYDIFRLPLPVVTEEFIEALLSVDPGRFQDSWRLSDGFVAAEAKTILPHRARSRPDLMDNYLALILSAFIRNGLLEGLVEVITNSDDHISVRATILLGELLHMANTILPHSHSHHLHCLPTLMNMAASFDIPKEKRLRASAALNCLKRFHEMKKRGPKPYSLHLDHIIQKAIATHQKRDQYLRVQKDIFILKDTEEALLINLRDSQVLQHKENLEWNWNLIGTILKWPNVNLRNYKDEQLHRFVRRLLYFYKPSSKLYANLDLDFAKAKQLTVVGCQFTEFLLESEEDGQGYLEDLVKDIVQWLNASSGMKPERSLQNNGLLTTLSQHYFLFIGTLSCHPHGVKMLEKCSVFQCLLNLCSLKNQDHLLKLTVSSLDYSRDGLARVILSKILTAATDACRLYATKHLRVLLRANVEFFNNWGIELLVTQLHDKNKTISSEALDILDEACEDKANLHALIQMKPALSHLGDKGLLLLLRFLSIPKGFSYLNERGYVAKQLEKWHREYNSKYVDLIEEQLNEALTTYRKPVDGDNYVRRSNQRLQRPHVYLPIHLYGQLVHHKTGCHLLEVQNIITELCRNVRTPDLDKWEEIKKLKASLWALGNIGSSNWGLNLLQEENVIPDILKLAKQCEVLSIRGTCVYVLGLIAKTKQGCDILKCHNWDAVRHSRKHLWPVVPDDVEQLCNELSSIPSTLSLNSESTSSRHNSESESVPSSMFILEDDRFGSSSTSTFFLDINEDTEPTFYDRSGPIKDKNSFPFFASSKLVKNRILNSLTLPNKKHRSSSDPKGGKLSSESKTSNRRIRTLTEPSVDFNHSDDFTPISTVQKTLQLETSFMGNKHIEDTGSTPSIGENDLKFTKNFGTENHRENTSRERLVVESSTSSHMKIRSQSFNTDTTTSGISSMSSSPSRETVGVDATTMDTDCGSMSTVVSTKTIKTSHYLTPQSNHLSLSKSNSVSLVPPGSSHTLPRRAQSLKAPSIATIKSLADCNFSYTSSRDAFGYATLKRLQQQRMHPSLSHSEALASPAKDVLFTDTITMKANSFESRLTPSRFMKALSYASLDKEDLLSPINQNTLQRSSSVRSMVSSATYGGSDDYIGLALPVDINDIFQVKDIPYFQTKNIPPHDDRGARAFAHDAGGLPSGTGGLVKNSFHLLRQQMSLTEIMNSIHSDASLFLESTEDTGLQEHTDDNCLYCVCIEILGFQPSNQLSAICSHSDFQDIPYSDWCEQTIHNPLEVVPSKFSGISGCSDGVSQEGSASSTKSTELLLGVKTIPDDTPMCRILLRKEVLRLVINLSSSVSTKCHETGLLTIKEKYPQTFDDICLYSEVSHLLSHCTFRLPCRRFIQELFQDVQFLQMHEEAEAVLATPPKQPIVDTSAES
Ribosomal protein S6 kinase beta-1 (Homo sapiens), sequence (P23443 whole entry, looked up): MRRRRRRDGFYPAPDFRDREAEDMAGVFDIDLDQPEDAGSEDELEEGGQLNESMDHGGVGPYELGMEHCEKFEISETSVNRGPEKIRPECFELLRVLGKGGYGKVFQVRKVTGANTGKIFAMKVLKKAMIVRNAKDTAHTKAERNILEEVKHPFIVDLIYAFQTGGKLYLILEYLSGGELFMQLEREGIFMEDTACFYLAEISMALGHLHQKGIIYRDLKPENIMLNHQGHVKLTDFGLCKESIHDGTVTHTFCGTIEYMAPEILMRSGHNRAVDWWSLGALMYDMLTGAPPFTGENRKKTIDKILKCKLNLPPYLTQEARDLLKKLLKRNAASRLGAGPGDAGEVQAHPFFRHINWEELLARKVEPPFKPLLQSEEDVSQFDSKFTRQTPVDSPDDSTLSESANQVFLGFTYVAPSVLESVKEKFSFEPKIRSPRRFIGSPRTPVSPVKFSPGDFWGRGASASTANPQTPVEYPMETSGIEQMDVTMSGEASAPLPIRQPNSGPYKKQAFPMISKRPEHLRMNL

Activity [2]: 97%
Activity [3]: 91%
inhibition [7]: inactive
inhibition [10]: inactive
inhibition [11]: Active
IC50 (MDA-MB-468): 1500 nM
inhibition [14]: Active
Activity [16]: 65%
inhibition [17]: inactive
SMILES: CNC(=O)CCc1cc(-c2ccc(-c3ccc(C(F)(F)F)cc3)cc2)n(-c2ccc(N3CCNCC3)cc2)n1
Activity (PC-3 [1]): Dose-dependent effect
Activity (PC-3 [4]): Dose-dependent effect
Activity (Mus musculus [5]): Dose-dependent effect
Activity (PC-3 [6]): 12.1%
Activity (Mus musculus [8]): Active
Activity (PC-3 [9]): inactive
Activity (PC-3 [12]): inactive
Activity (PC-3 [13]): inactive
Activity (PC-3 [15]): Dose-dependent effect
Activity (SK-BR-3): inactive
